Tests used:
Rattus norvegicus [1] = test: Gastric emptying of phenol red semisolid meal in rats at dose of 2.0 mg/kg, administered perorally.; format: functional; conditions: route oral
Mus musculus [2] = test: Toxicity tested in mouse and expressed as number of dead mouse / number of mouse used after a dose of 1.0 g/kg perorally; + slight toxicity; format: organism-based; conditions: in vivo, po, 1000 mg/kg
Outline: (§1)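 Male ddY mice (18–25 g), groups of 10, given test compound dissolved or suspended in 0.5% tragacanth solution at a single oral dose of 1.0 g/kg. Mortality observed over 7 days after dosing and scored as dead/used per group; + corresponds to 0–2/10 dead.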

Mus musculus [3] = test: Toxicity tested in mouse and expressed as number of dead mouse / number of mouse used after a dose of 1.0 g/kg perorally; +++ potent toxicity; format: organism-based; conditions: in vivo, po, 1000 mg/kg; outline: as §1
Mus musculus [4] = test: Toxicity tested in mouse and expressed as number of dead mouse / number of mouse used after a dose of 1.0 g/kg perorally; ++ moderate toxicity; format: organism-based; conditions: in vivo, po, 1000 mg/kg; outline: as §1
Rattus norvegicus [5] = test: Gastric emptying of phenol red semisolid meal in rats at the dose of 0.5 mg/kg administered perorally.; format: functional; conditions: route oral
Mus musculus [6] = test: Gastric emptying of phenol red semisolid meal in mouse at the dose of 0.5 mg/kg administered perorally.; format: functional; conditions: route oral
Outline: (§2)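 Mice received oral test article in 0.5% tragacanth, four or five animals per dose. Emptying of a phenol red semisolid meal was expressed as percent enhancement over the mean of 0.5% tragacanth controls. Significance was tested by Duncan's multiple range test.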

Rattus norvegicus [7] = test: Gastric emptying of resin solid meal in rats at the dose of 2.0 mg/kg administered perorally.; format: functional; conditions: route oral
Mus musculus [8] = test: Gastric emptying of phenol red semisolid meal in mouse at the dose of 1.0 mg/kg administered perorally.; format: functional; conditions: route oral; outline: as §2
Rattus norvegicus [9] = test: Gastric emptying of phenol red semisolid meal in rats at the dose of 0.2 mg/kg administered perorally.; format: functional; conditions: route oral

## COc1cc(N)c(Cl)cc1C(=O)NCC1CN(C(C)c2ccc(F)cc2)CCO1 (centres undefined)
Rattus norvegicus [1]
  GE: 13%

## COc1cc(N)c(Cl)cc1C(=O)NCC1CN(Cc2ccc(F)cc2)CCO1 (centres undefined)
Rattus norvegicus [1]
  GE: 38%

## COc1cc(N)c(Cl)cc1C(=O)NCC1CN(Cc2ccccc2F)CCO1 (centres undefined)
Rattus norvegicus [1]
  GE: 28%

## COc1cc(N)c(Cl)cc1C(=O)NCC1CN(Cc2c(C)cc(C)cc2C)CCO1 (centres undefined)
Rattus norvegicus [1]
  GE: 5%

## CCOc1cc(N)c(Cl)cc1C(=O)NCC1C[N+](C)(Cc2ccccc2Cl)CCO1.[I-] (centres undefined)
Rattus norvegicus [1]
  GE: 34%

## COc1cc(N)c(Cl)cc1C(=O)NCC1CN(CCc2ccccc2)CCO1 (centres undefined)
Rattus norvegicus [1]
  GE: 29%

## CCOc1cc(N)c(Cl)cc1C(=O)NCC1CN(Cc2cccc(F)c2)CCO1 (centres undefined)
Rattus norvegicus [1]
  GE: 54%

## CCOc1cc(N)c(Cl)cc1C(=O)NCC1CN(Cc2ccc(C#N)cc2)CCO1 (centres undefined)
Rattus norvegicus [1]
  GE: 46%
Mus musculus [2]
  Acute toxicity: slight toxicity

## COc1cc(N)c(Cl)cc1C(=O)NCC1CN(Cc2ccccc2C#N)CCO1 (centres undefined)
Rattus norvegicus [1]
  GE: 43%
Mus musculus [2]
  Acute toxicity: slight toxicity

## CCOc1cc(N)c(Cl)cc1C(=O)NCC1CN(Cc2cc(F)cc(F)c2)CCO1 (centres undefined)
Rattus norvegicus [1]
  GE: 52%

## CCOc1cc(N)c(Cl)cc1C(=O)NCC1CN(Cc2ccccc2C#N)CCO1 (centres undefined)
Rattus norvegicus [1]
  GE: 29%

## CCOc1cc(N)c(Cl)cc1C(=O)NCC1CN(C(C)c2ccc(Cl)cc2)CCO1 (centres undefined)
Rattus norvegicus [1]
  GE: 33%

## CCOc1cc(N)c(Cl)cc1C(=O)NCC1CN(Cc2ccc(C(=O)O)cc2)CCO1 (centres undefined)
Rattus norvegicus [1]
  GE: 13%

## COc1cc(N)c(Cl)cc1C(=O)NCC1CN(Cc2ccc(N)cc2)CCO1 (centres undefined)
Rattus norvegicus [1]
  GE: 17%

## COc1cccc(CN2CCOC(CNC(=O)c3cc(Cl)c(N)cc3OC)C2)c1 (centres undefined)
Rattus norvegicus [1]
  GE: 10%

## COc1cc(N)c(Cl)cc1C(=O)NCC1CN(Cc2ccc(Cl)c(Cl)c2)CCO1 (centres undefined)
Rattus norvegicus [1]
  GE: 16%

## CCOc1cc(N)c(Cl)cc1C(=O)NCC1CN(Cc2ccccc2Cl)CCO1 (centres undefined)
Rattus norvegicus [1]
  GE: 51%
Mus musculus [2]
  Acute toxicity: slight toxicity

## COc1cc(N)c(Cl)cc1C(=O)NCC1CN(C(c2ccccc2)c2ccccc2)CCO1 (centres undefined)
Rattus norvegicus [1]
  GE: 15%

## CCOc1cc(NC=O)c(Cl)cc1C(=O)NCC1CN(Cc2ccc(F)cc2)CCO1 (centres undefined)
Rattus norvegicus [1]
  GE: 33%

## COc1cc(N)c(Cl)cc1C(=O)NCC1CN(Cc2c(F)c(F)c(F)c(F)c2F)CCO1 (centres undefined)
Rattus norvegicus [1]
  GE: 39%
Mus musculus [2]
  Acute toxicity: slight toxicity

## CCOc1cc(N)c(Cl)cc1C(=O)NCC1CN(Cc2ccc(Cl)cc2[N+](=O)[O-])CCO1 (centres undefined)
Rattus norvegicus [1]
  GE: 47%

## CCOc1cc(N)c(Cl)cc1C(=O)NCC1CN(Cc2cccc(C#N)c2)CCO1 (centres undefined)
Rattus norvegicus [1]
  GE: 33%

## CCOc1cc(N)c(Cl)cc1C(=O)NCC1CN(C(C)c2ccccc2)CCO1 (centres undefined)
Rattus norvegicus [1]
  GE: 44%
Mus musculus [3]
  Acute toxicity: potent toxicity

## CCOc1cc(N)c(Cl)cc1C(=O)NCC1CN(Cc2cccc(Cl)c2)CCO1 (centres undefined)
Mus musculus [4]
  Acute toxicity: moderate toxicity
Rattus norvegicus [1]
  GE: 58%

## COc1cc(N)c(Cl)cc1C(=O)NCC1CN(Cc2cccc(C#N)c2)CCO1 (centres undefined)
Rattus norvegicus [1]
  GE: 42%
Mus musculus [3]
  Acute toxicity: potent toxicity

## COc1cc(N)c(Cl)cc1C(=O)NCC1CN(C(C)c2ccccc2)CCO1 (centres undefined)
Rattus norvegicus [1]
  GE: 42%
Mus musculus [3]
  Acute toxicity: potent toxicity

## CCOc1cc(N)c(Cl)cc1C(=O)NCC1CN(Cc2ccccc2)CCO1 (centres undefined)
Rattus norvegicus [5]
  GE: 34%
Mus musculus [6]
  GE: 35%
Rattus norvegicus [7]
  GE: 58%
Rattus norvegicus [1]
  GE: 54%
Mus musculus [8]
  GE: 23%
Mus musculus [2]
  Acute toxicity: Partially active

## COc1cc(N)c(Cl)cc1C(=O)NCC1CN(Cc2ccccc2)CCO1 (centres undefined)
Rattus norvegicus [5]
  GE: 18%
Mus musculus [6]
  GE: 41%
Mus musculus [4]
  Acute toxicity: Partially active
Rattus norvegicus [7]
  GE: 16%
Rattus norvegicus [1]
  GE: 39%
Mus musculus [8]
  GE: 59%

## CCOc1cc(N)c(Cl)cc1C(=O)NCC1CN(CCCc2ccccc2)CCO1 (centres undefined)
Rattus norvegicus [1]
  GE: 18%

## COc1cc(N)c(Cl)cc1C(=O)NCC1CN(Cc2cccc(C(F)(F)F)c2)CCO1 (centres undefined)
Mus musculus [4]
  Acute toxicity: moderate toxicity
Rattus norvegicus [1]
  GE: 43%

## COc1cc(N)c(Cl)cc1C(=O)NCC1CN(Cc2ccc(C(F)(F)F)cc2)CCO1 (centres undefined)
Rattus norvegicus [1]
  GE: 23%

## CCOc1cc(N)c(Cl)cc1C(=O)NCC1CN(Cc2ccc(C(=O)OC)cc2)CCO1 (centres undefined)
Rattus norvegicus [1]
  GE: 52%

## CCOc1cc(N)c(Cl)cc1C(=O)NCC1CN(Cc2c(F)c(F)c(F)c(F)c2F)CCO1 (centres undefined)
Rattus norvegicus [1]
  GE: 23%

## CCOc1cc(NC(C)=O)c(Cl)cc1C(=O)NCC1CN(Cc2ccc(F)cc2)CCO1 (centres undefined)
Rattus norvegicus [5]
  GE: 22%
Mus musculus [6]
  GE: 75%
Rattus norvegicus [7]
  GE: 0%
Rattus norvegicus [1]
  GE: 74%
Rattus norvegicus [9]
  GE: 33%
Mus musculus [8]
  GE: 82%

## CCOc1cc(N)c(Cl)cc1C(=O)NCC1C[N+]([O-])(Cc2ccccc2Cl)CCO1 (centres undefined)
Rattus norvegicus [1]
  GE: 52%

## COc1cc(N)c(Cl)cc1C(=O)NCC1CN(Cc2ccc(C#N)cc2)CCO1 (centres undefined)
Rattus norvegicus [5]
  GE: 21%
Mus musculus [6]
  GE: 15%
Rattus norvegicus [7]
  GE: 36%
Rattus norvegicus [1]
  GE: 49%
Rattus norvegicus [9]
  GE: 0%
Mus musculus [8]
  GE: 44%
Mus musculus [2]
  Acute toxicity: slight toxicity

## COc1cc(N)c(Cl)cc1C(=O)NCC1CN(Cc2ccc([N+](=O)[O-])cc2)CCO1 (centres undefined)
Rattus norvegicus [1]
  GE: 22%

## COc1cc(N)c(Cl)cc1C(=O)NCC1CN(Cc2cccc(F)c2)CCO1 (centres undefined)
Rattus norvegicus [1]
  GE: 30%

## CCOc1cc(N)c(Cl)cc1C(=O)NCC1CN(Cc2ccc(F)cc2F)CCO1 (centres undefined)
Rattus norvegicus [5]
  GE: 42%
Mus musculus [6]
  GE: 83%
Rattus norvegicus [7]
  GE: 76%
Rattus norvegicus [1]
  GE: 76%
Rattus norvegicus [9]
  GE: 0%
Mus musculus [8]
  GE: 89%

## CCOc1cc(N)c(Cl)cc1C(=O)NCC1CN(Cc2ccc(F)c(F)c2)CCO1 (centres undefined)
Rattus norvegicus [1]
  GE: 46%

## COc1cc(N)c(Cl)cc1C(=O)NCC1CN(Cc2ccc(C(=O)O)cc2)CCO1 (centres undefined)
Rattus norvegicus [1]
  GE: 18%

## CCOc1cc(N)c(Cl)cc1C(=O)NCC1CN(Cc2cccc(C(F)(F)F)c2)CCO1 (centres undefined)
Rattus norvegicus [5]
  GE: 37%
Mus musculus [6]
  GE: 4%
Rattus norvegicus [7]
  GE: 22%
Rattus norvegicus [1]
  GE: 58%
Rattus norvegicus [9]
  GE: 32%
Mus musculus [8]
  GE: 21%
Mus musculus [2]
  Acute toxicity: slight toxicity

## COc1ccc(CN2CCOC(CNC(=O)c3cc(Cl)c(N)cc3OC)C2)cc1 (centres undefined)
Rattus norvegicus [1]
  GE: 10%

## COc1cc(N)c(Cl)cc1C(=O)NCC1CN(Cc2ccc(Br)cc2)CCO1 (centres undefined)
Rattus norvegicus [1]
  GE: 15%

## CCOc1cc(N)c(Cl)cc1C(=O)NCC1CN(Cc2ccc(Cl)cc2)CCO1 (centres undefined)
Rattus norvegicus [5]
  GE: 50%
Mus musculus [6]
  GE: 0%
Rattus norvegicus [7]
  GE: 65%
Rattus norvegicus [1]
  GE: 63%
Rattus norvegicus [9]
  GE: 37%
Mus musculus [8]
  GE: 21%
Mus musculus [2]
  Acute toxicity: slight toxicity

## CCOc1cc(N)c(Cl)cc1C(=O)NCC1CN(Cc2ccccc2F)CCO1 (centres undefined)
Rattus norvegicus [1]
  GE: 60%

## CCOc1cc(N)c(Cl)cc1C(=O)NCC1CN(CCCCc2ccccc2)CCO1 (centres undefined)
Rattus norvegicus [1]
  GE: 47%

## COc1cc(N)c(Cl)cc1C(=O)NCC1CN(Cc2ccc(Cl)cc2)CCO1 (centres undefined)
Mus musculus [4]
  Acute toxicity: moderate toxicity
Rattus norvegicus [1]
  GE: 36%

## COc1cc(N)c(Cl)cc1C(=O)NCC1CN(Cc2ccc(C)cc2)CCO1 (centres undefined)
Rattus norvegicus [1]
  GE: 11%

## CCOc1cc(N)c(Cl)cc1C(=O)NCC1CN(Cc2ccc(F)cc2)CCO1 (centres undefined) [MOSAPRIDE]
Rattus norvegicus [5]
  GE: 46%
Mus musculus [6]
  GE: 44%
Mus musculus [4]
  Acute toxicity: Partially active
Rattus norvegicus [7]
  GE: 79%
Rattus norvegicus [1]
  GE: 61%
Rattus norvegicus [9]
  GE: 44%
Mus musculus [8]
  GE: 37%

From ChEMBL document CHEMBL1125819, “Novel benzamides as selective and potent gastrokinetic agents. 2. Synthesis and structure-activity relationships of 4-amino-5-chloro-2-ethoxy-N-[[4-(4-fluorobenzyl)-2- morpholinyl]methyl] benzamide citrate (AS-4370) and related compounds” (J Med Chem, 1991)
